Reference: ChEMBL document CHEMBL1124794, “Synthesis, chemistry, and antineoplastic activity of alpha-halopyridinium salts: potential pyridone prodrugs of acylated vinylogous carbinolamine tumor inhibitors” (J Med Chem, 1990)
Several values for one entry are separate records, joined by “and”; a condition that tells them apart may be missing. Identical values can stand only once. Values belong to the molecule of their own block, whether it stands above or below them.

Columns and labels:
[1] = Effect of pH on the hydrolysis of pyridinium Moity in 0.05 M buffer concentration at the pH 7.0; format: ADME
Outline: (§1)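 Pyridinium salt in 0.05 M phosphate buffer, pH 6.0–8.0 (set by pH meter), ionic strength 0.25 M, 25 °C. Decrease in the pyridinium UV absorbance maximum followed over time to give pseudo-first-order kobs and half-life.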

[2] = Effect of pH on the hydrolysis of pyridinium Moity in 0.05 M buffer concentration at the pH 7.4; format: ADME; outline: as §1
[3] = Effect of phosphate buffer on the hydrolysis of alpha Fluoropyridinium Moity at the concentration of 0.10M, pH 8.0, 25 degree C.; format: ADME
Outline: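 α-Fluoropyridinium hydrolysis to pyridone in phosphate buffer at 0.02, 0.05 or 0.10 M, pH 6.5 or 8.0, ionic strength […] °C. Pyridinium UV absorbance maximum followed with time to give pseudo-first-order kobs and half-life.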

[4] = Half life at the ionic strength 0.10 M NaCl; format: ADME
Outline: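 Pyridinium salt in 0.02 M phosphate buffer, pH 7.4, 25 °C, with NaCl varied 0.10–1.0 M. Loss of the pyridinium chromophore's UV absorbance maximum (conversion to pyridone) followed over time. Pseudo-first-order kobs and half-life derived from that decay.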

MX1 = test: In vivo activity against murine MX-1 tumor system at the dose of 75 mg/kg, activity expressed as %T/C.; format: functional, Mus musculus
L1210 [5] = test: In vivo activity against murine L1210 tumor system at the dose of mg/kg, activity expressed as KE; format: functional, Mus musculus
Outline: (§2)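 L1210 lymphocytic leukemia: ascitic fluid with ca. 10^6 cells injected ip into CD2F1 mice. Dosing started 24 h after inoculation and was repeated daily for five doses in total, from solutions or suspensions made fresh each day. Toxicity day survivors were scored on day 5. Body weight difference is day 5 minus day 1. %T/C is based on median survival time versus controls.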

[6] = In vivo activity against murine M5076 tumor system at the dose of 25 mg/kg, activity expressed as TDS; 10/10; format: functional, Mus musculus
Outline: (§3)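 M5076: ascitic fluid with ca. 10^6 cells inoculated ip into CD2F1 mice. Dosing started 24 h after inoculation and was then given every 4 days for four doses in total, from solutions or suspensions made fresh each day. Toxicity day survivors were scored on day 5. Body weight difference is day 14 minus day 1. %T/C is based on median survival time versus controls.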

L1210 [7] = test: In vivo activity against murine L1210 tumor system at the dose of 100 mg/kg, activity expressed as TDS; 0/6; format: functional, Mus musculus; outline: as §2
[8] = Half life at the concentration of 0.05 M.
[9] = Effect of pH on carbamate hydrolysis in 0.05 M buffer concentration at the pH 3.0, 25 degree C.; format: ADME
Outline: (§4)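 Bis-carbamate in acetonitrile–water (1:1; buffer added to a 0.5 mg/mL acetonitrile solution), 0.05 M buffer, ionic strength 0.136 (KCl), 25 ± 0.1 °C. Buffers: phosphate pH 2.0; citrate pH 3.0–3.5; succinate pH 4.0; acetate pH 5.0; phosphate pH 6.0–8.0; borate pH 9.0; carbonate pH 10.0. HPLC bis-carbamate peak-area loss, ln(area0/areat) vs time slope = kobs. Duplicates averaged.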

[10] = Effect of pH on carbamate hydrolysis in 0.05 M buffer concentration at the pH 6.0, 25 degree C.; format: ADME; outline: as §4
[11] = Effect of pH on carbamate hydrolysis in 0.05 M buffer concentration at the pH 8.0, 25 degree C.; format: ADME; outline: as §4
[12] = Effect of phosphate buffer on carbamate hydrolysis in acetonitrile-water at the concentration of 0.01 M on pH 7.4, 25 degree C.; format: ADME
Outline: (§5)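 Bis-carbamate in acetonitrile–water (1:1), 25 ± 0.1 °C. Citrate buffer at pH 3.0 or phosphate buffer at pH 7.4, at 0.01, 0.025 or 0.05 M, ionic strength 0.136 (KCl). Kinetics followed by HPLC as the decrease in bis-carbamate peak area. The regression slope of ln(area0/areat) vs time gave pseudo-first-order kobs. Duplicates averaged.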

[13] = Effect of phosphate buffer on carbamate hydrolysis in acetonitrile-water at the concentration of 0.025 M on pH 3.0, 25 degree C.; format: ADME; conditions: in the assay text read “citrate buffer” for “phosphate buffer”; outline: as §5
[14] = Effect of Ionic strength on carbamate hydrolysis in acetonitrile-water at 0.05 M buffer concentration, pH 7.4,25 degree C; format: ADME
Outline: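 Bis-carbamate in acetonitrile–0.05 M phosphate buffer (1:1), pH 7.4, 25 °C, at varied ionic strength. Loss of bis-carbamate HPLC peak area tracked over time. Pseudo-first-order kobs taken from the ln(area0/areat) vs time slope.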

[15] = Effect of pH on carbamate hydrolysis in 0.05 M buffer concentration at the pH 10.0, 25 degree C.; format: ADME; outline: as §4
[16] = Effect of pH on carbamate hydrolysis in 0.05 M buffer concentration at the pH 2.0, 25 degree C.; format: ADME; outline: as §4
[17] = Half life at the concentration of 0.025 M.; format: ADME
L1210 [18] = test: In vivo activity against murine L1210 tumor system at the dose of 100 mg/kg, activity expressed as body weight difference; T-C; format: functional, Mus musculus; outline: as §2
L1210 [19] = test: In vivo activity against murine L1210 tumor system at the dose of 21.6 mg/kg, activity expressed as body weight difference; T-C; format: functional, Mus musculus; outline: as §2
L1210 [20] = test: In vivo activity against murine L1210 tumor system at the dose of 36 mg/kg, activity expressed as body weight difference; T-C; format: functional, Mus musculus; outline: as §2
[21] = In vivo activity against murine M5076 tumor system at the dose of 60 mg/kg, activity expressed as KE; format: functional, Mus musculus
[22] = In vivo activity against murine M5076 tumor system at the dose of 36 mg/kg, activity expressed as %T/C.; format: functional, Mus musculus; outline: as §3
[23] = In vivo activity against murine M5076 tumor system at the dose of 60 mg/kg, activity expressed as %T/C.; format: functional, Mus musculus
[24] = In vivo activity against murine M5076 tumor system at the dose of 166.7 mg/kg, activity expressed as TDS; 4/10; format: functional, Mus musculus; outline: as §3
[25] = In vivo activity against murine M5076 tumor system at the dose of 60 mg/kg, activity expressed as TDS; 10/10; format: functional, Mus musculus
L1210 [26] = test: In vivo activity against murine L1210 tumor system at the dose of 21.6 mg/kg, activity expressed as TDS; 6/6; format: functional, Mus musculus; outline: as §2
L1210 [27] = test: In vivo activity against murine L1210 tumor system at the dose of 36 mg/kg, activity expressed as TDS; 6/6; format: functional, Mus musculus; outline: as §2
[28] = In vivo activity against murine M5076 tumor system at the dose of 36 mg/kg, activity expressed as body weight difference; T-C; format: functional, Mus musculus; outline: as §3
P388 = test: In vivo activity against P388 Lymphocytic Leukemia in CD2F1 mice at the dose of 100 mg/kg, activity expressed as % T/C; format: functional, Mus musculus
Outline: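 CD2F1 mice were inoculated with ascitic fluid holding ca. 10^6 P388 cells. Drug was given daily from 24 h after inoculation, from solutions or suspensions made fresh each day, some as a saline suspension. TDS is survivors/initial animals on day 5. BWD is body weight on day 5 minus day 1. %T/C compares median survival of treated and control mice.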

K obs [1]: 0.0208 min⁻¹
K obs [2]: 0.0337 min⁻¹
K obs [3]: 0.036 min⁻¹
half-life [4]: 29.1 min
T1/2 [8]: 96.2 min
Structure (SMILES): CC(C)NC(=O)OCc1c(COC(=O)NC(C)C)c(-c2cc[n+](C)c(F)c2)n2c1CCC2.[I-]
T/C (MX1): 34%
KE (L1210 [5]): -2.08
TDS [6]: 10
TDS (L1210 [7]): 0

K obs [9]: 0.0304 min⁻¹
K obs [10]: 0.0135 min⁻¹
K obs [11]: 0.0128 min⁻¹
K obs [12]: 0.0133 min⁻¹
K obs [13]: 0.0342 min⁻¹
K obs [15]: 0.0133 min⁻¹
K obs [16]: 0.33 min⁻¹
half-life [17]: 20.3 min
Structure (SMILES): CC(C)NC(=O)OCc1c(COC(=O)NC(C)C)c(-c2ccn(C)c(=O)c2)n2c1CCC2
K obs [14]: 0.013 min⁻¹ and 0.0124 min⁻¹ and 0.008 min⁻¹
BWD (L1210 [18]): -4.2 g
BWD (L1210 [19]): -0.3 g
BWD (L1210 [20]): -0.3 g
KE [21]: -1.79
T/C [22]: 117%
T/C [23]: 114%
TDS [24]: 4
TDS [25]: 10
TDS (L1210 [26]): 6
TDS (L1210 [27]): 6
BWD [28]: 1.8 g
T/C (P388): 148%
